Compound activity from PubChem.
MsrA inh = inhibitors of bovine MsrA. inhibition, % at 15.5 µM. purified bovine MsrA, absorbance read-out. 0.75% of 360,000 active; in the data active = inhibition above about 4.5%;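 also: 0% = vehicle wells with enzyme and 100% = reference inhibitor wells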
MsrA act = activates bovine MsrA enzyme; purified bovine MsrA, absorbance read-out; activation, % at 10.6 µM; 0.3% of 360,000 active; in the data active = activation above about 7.5%;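 also: 0% = vehicle and 100% = reference activator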
proCasp3 act = activators of human procaspase-3; P42574; recombinant procaspase-3 D3A, Ac-DEVD-pNA absorbance 405 nm; activation, % at 8.5 µM; 0.11% of 330,000 active; AID 463141;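 active = activation above the mean of all tested compounds plus 3 SD, cut at about 21% in these data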;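 also: 0% = DMSO alone and 100% = DMSO wells spiked with extra 5 µM PC-3 D3A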
Target sequence (P42574 whole entry D9A/D28A/D175A): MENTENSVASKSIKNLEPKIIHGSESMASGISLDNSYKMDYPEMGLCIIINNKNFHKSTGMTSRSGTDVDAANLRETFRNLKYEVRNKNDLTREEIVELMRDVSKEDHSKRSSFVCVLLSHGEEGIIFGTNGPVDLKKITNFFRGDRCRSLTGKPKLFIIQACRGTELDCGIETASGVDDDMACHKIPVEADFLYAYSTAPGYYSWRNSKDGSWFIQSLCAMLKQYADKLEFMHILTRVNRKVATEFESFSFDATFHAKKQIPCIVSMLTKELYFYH
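Assay system: Procaspase-3 D3A mutant, all three cleavage aspartates alanine. Buffer or medium: Zinc-free HEPES saline buffer with Triton X-100. Times: 1 h compound preincubation, 2 h substrate hydrolysis at 25 °C. Measured by: 405 nm absorbance of p-nitroaniline, reads at 0 and 120 min. Read-out basis: percent activation relative to control range. Replicates: singlicate.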
proCasp7 act = counter-screen: procaspase-7 (human) activation. recombinant procaspase-7, Ac-DEVD-pNA absorbance 405 nm; D23A/D198A/D206A triple mutant, cannot self-cleave; scale: DMSO 0, 5 µM enzyme 100. AID 463210. 0.093% of 330,000 active. activation, % at 8.5 µM;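 active = percent activation above the screen-wide mean plus 3 SD, cut at about 25% in these data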
Target sequence (P55210 whole entry D23A/D198A/D206A): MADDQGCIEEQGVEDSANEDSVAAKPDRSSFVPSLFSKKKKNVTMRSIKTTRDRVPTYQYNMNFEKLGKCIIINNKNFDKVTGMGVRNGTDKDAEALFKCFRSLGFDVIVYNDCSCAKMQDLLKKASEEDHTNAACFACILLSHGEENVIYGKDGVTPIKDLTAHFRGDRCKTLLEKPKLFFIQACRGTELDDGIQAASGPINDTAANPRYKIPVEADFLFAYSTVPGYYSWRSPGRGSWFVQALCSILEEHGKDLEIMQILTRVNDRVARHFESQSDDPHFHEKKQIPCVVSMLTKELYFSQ
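Assay system – Uncleavable procaspase-7 mutant enzyme · Quantity – 2 µM procaspase-7 mutant as dispensed · Times – 1 h preincubation, 2 h reaction · Dosing – single nominal 8.5 µM compound dose, 0.8% DMSO final · Buffer or medium – Zinc-free 50 mM HEPES buffer, pH 7.4, with NaCl and Triton X-100 · Detection – Epi-absorbance of released pNA at 405 nm, two timepoints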
Tb MetRS inh = blocks T. brucei methionyl-tRNA synthetase activity. inhibition, % at 11.9 µM. 0.4% of 360,000 active. purified T. brucei MetRS, ATP depletion, Kinase-Glo luminescence. AID 624268;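 active = inhibition above a per-plate cutoff of the control wells' mean inhibition plus 3 SD, cut at about 5.5% in these data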;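 also: 0% = DMSO wells median and 100% = median of wells with control inhibitor compound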
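Test system: purified T. brucei MetRS enzyme. Also added: ATP, methionine and E. coli bulk tRNA substrates. Compound: 11.9 µM single point. Schedule: 15 min enzyme-compound preincubation, 2 h reaction, 10 min detection, 25 °C. Signal: luciferase luminescence of residual ATP, Kinase-Glo. Evaluation: percent inhibition versus plate control medians. Controls: DMSO wells, low control.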
Tb MetRS conf = confirmation of Trypanosoma brucei MetRS inhibitors; shares compounds with Tb MetRS inh; T. brucei MetRS enzyme, luminescence (ATP depletion); inhibition, % at 11.9 µM; 93% of 1,400 active; in the data active = inhibition above about 7%
Jurkat cytotox = kills Jurkat cells in T. brucei MetRS counterscreen; AID 624413; Jurkat cells viability, ATP luminescence; inhibition, % at 8.3 µM; 12% of 1,400 active; shares compounds with Tb MetRS inh; in the data active = inhibition above about 15%;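 also: 0% = vehicle and 100% = reference inhibitor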
Tb MetRS inh FP = T. brucei MetRS inhibition, orthogonal assay | shares compounds with Tb MetRS inh | purified T. brucei MetRS, fluorescence polarization | inhibition, % at 11.9 µM | 44% of 1,400 active | AID 651607; in the data active = inhibition above about 17%;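 also: 0% = vehicle wells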
An asterisk follows results filed as active; nt = not tested or not shown; ! = not active in a repeat. Most compounds without a hit are left out; they make up all but 1.5% or so of the library.

SMILES	MsrA inh	MsrA act	proCasp3 act	proCasp7 act	Tb MetRS inh	Tb MetRS conf	Jurkat cytotox	Tb MetRS inh FP
Cc1ccc(NC(=O)C=NOCC(=O)Nc2cc(C)cc(C)c2)cc1	0	-1	6	10	24*	58*	-4	41*
C=CCNC(=S)N(C)[C@H]1C[C@H]2c3cc(-c4ccccc4C)ccc3CCN2C[C@H]1[C@H](C)O	1	nt	nt	nt	nt	nt	nt	nt
Cc1cc(C(=O)Nc2cccc3ccccc23)c(C)o1	-1	4	2	-2	0	nt	nt	nt
O=C(CCCOc1ccc(Cl)cc1Cl)NCCc1nnc2ccccn12	0	2	7	11	7.8*	19*	0	12
O=C(COc1nsnc1N1CCOCC1)Nc1ccc(Cl)cc1	-1	-3	5	-10	11*	23*	-10	7
CC(=O)COc1cc(C)cc2oc(=O)cc(-c3ccccc3)c12	1	-1	2	6	-1	nt	nt	nt
O=C(CN1CCN(c2ccccc2F)CC1)c1c[nH]c2ccc(F)cc12	1	-8	-4	7	11*	17*	-10	2
O=C(COC(=O)c1cc(S(=O)(=O)NCc2ccccc2)ccc1O)NCc1ccccc1	4	-4	5	4	0	nt	nt	nt
COc1ccc(CCC(=O)NCCc2nc3ccccc3[nH]2)cc1	-1	-12	0	1	9.4*	16*	-4	1
CCN=C1NC(c2cccc(Cl)c2)C(C(=O)OC)=C(C)N1Cc1ccccc1C(F)(F)F (centres undefined)	0	nt	nt	nt	nt	nt	nt	nt
C[C@H]1CN([C@@H](C)CO)C(=O)Cc2cc(NC(=O)Nc3ccccc3)ccc2O[C@H]1CN(C)Cc1ccccc1	2	-5	nt	nt	9.5*	31*	4	20*
O=C(NCc1cc(Cl)cc(Cl)c1)c1csc([C@@H]2O[C@H](CO)[C@H](O)[C@H](O)[C@H]2O)n1	2	-2	nt	nt	8.7*	31*	-8	7
O=C(Nc1cccc2ncccc12)c1ccc(Br)c([N+](=O)[O-])c1	0	-1	2	6	31*	56*	22*	35*
CC(C)(CNC(=O)CO/N=C1/C=C2CCC3C(C(O)C[C@@]4(C)C3CC[C@]4(O)C(=O)CO)[C@@]2(C)CC1)C(O)C(=O)O (some centres undefined)	2	1	-8	14	3	nt	nt	nt
CCC/C(=C1/c2ccccc2C(=O)N1c1ccccc1)c1c(C)noc1C	0	nt	nt	nt	nt	nt	nt	nt
Cc1nonc1NC(=O)CSc1nc2ccc(Cl)cc2[nH]1	0	1	-1	2	19*	33*	-7	18*
C[C@H]1CN([C@@H](C)CO)C(=O)CCCn2nncc2CO[C@@H]1CN(C)C(=O)Nc1ccccc1F	-1	nt	nt	nt	nt	nt	nt	nt
COc1ccc(OCCC(=O)OCC(=O)Nc2ccc(Br)cc2)cc1	1	1	-6	4	17*	18*	3	12
O=C(Nc1cccc(S(=O)(=O)N2CCOCC2)c1)c1ccc(Cl)c([N+](=O)[O-])c1	0	0	1	-4	7.7*	19*	21*	15
N#Cc1c(Nc2ccccc2)c(/C=N/N=C/c2ccccc2)c[nH]c1=O	0	-2	6	0	0	nt	nt	nt
COc1cc(/C=C/C(=O)Nc2nnc(C(C)(C)C)s2)cc(OC)c1OC	2	-7	-17	-18	-1	nt	nt	nt
CC(C)[C@H](NC(=O)c1ccc(Cl)cc1Cl)C(=O)N1CCC[C@H]1C(=O)NCc1ccccc1	1	nt	nt	nt	nt	nt	nt	nt
C=CCNC(=S)NNC(=O)Cn1c(-c2ccccc2)cc(=O)n2ncnc12	1	1	2	-3	10*	17*	11	12
CN1N=C2c3ccccc3CCC2C1c1ccc(F)cc1 (centres undefined)	0	0	0	1	0	nt	nt	nt
Cc1cc(C)c2c(N)c(C(=O)Nc3ncc(C)s3)sc2n1	2	-7	-12	-3	-2	nt	nt	nt
SMILES	MsrA inh	MsrA act	proCasp3 act	proCasp7 act	Tb MetRS inh	Tb MetRS conf	Jurkat cytotox	Tb MetRS inh FP
COc1ccc(OCC(O)CNS(=O)(=O)c2ccc(NC(C)=O)cc2)cc1 (centres undefined)	1	-3	3	-3	0	nt	nt	nt
COC(=O)[C@]12C[C@H](CC(=O)NCc3ccccc3)C(=O)N(Cc3ccc4c(c3)OCO4)C1=C[C@H](COCc1ccccc1)O[C@@H]2C	0	nt	nt	nt	nt	nt	nt	nt
Cc1cc(C)nc(NS(=O)(=O)c2ccc(NC(=O)Nc3ccccc3)cc2)n1	1	-2	-3	0	13*	16*	2	5
O=C(NNC(=O)c1ccc(-n2cncn2)c([N+](=O)[O-])c1)c1cccc(Cl)c1	1	-3	2	5	35*	59*	6	31*
CC(CNC(=O)[C@@H](Cc1ccccc1)NC(=O)[C@H]1O[C@@H](n2ccc(=O)[nH]c2=O)[C@H](O)[C@@H]1O)c1ccccc1 (some centres undefined)	0	nt	nt	nt	nt	nt	nt	nt
COc1cccc(CNc2ccc([N+](=O)[O-])cc2Cl)c1O	2	-5	-7	0	17*	18*	7	13
CN(C)C(=O)c1ccccc1Sc1ccc(Cl)cc1Cl	0	-1	5	-3	6.0*	16*	-5	3
O=C(COC(=O)Cn1cnc2ccccc21)Nc1cccc([N+](=O)[O-])c1	0	-3	-3	1	0	nt	nt	nt
C[C@@H]1NS(=O)(=O)c2cccc(Cl)c2O[C@@H]1c1ccccc1	0	nt	nt	nt	nt	nt	nt	nt
Cc1noc(C)c1S(=O)(=O)N(C)C[C@H]1Oc2c(NC(=O)Nc3ccccc3)cccc2C(=O)N([C@H](C)CO)C[C@@H]1C	2	-2	4	7	17*	57*	3	25*
CCOc1cc(/C=N/NC(=O)C(OC)c2ccccc2)ccc1O (centres undefined)	4	-9	3	-3	-1	nt	nt	nt
Clc1cc(Br)ccc1OCCCn1ccnc1	-1	1	7	2	9.9*	17*	5	12
Cc1cccc(CC(=O)c2c[nH]c3ccccc23)c1	-1	-2	-5	2	11*	22*	10	13
Nc1nc2cc3ccccc3cc2[nH]c1=O	2	-1	-9	9	6.3*	5.8*	3	0
Cc1ccccc1OCCCN1CCC(C(O)(c2ccccc2)c2ccccc2)CC1	0	nt	nt	nt	nt	nt	nt	nt
S=C1NCCN1c1ccc(Cl)cc1	0	nt	nt	nt	nt	nt	nt	nt
O=C(Cc1ccc(NC(=O)C2CCCN(C(=O)c3ccccc3)C2)cc1)Nc1cccc(C(=O)N2CCCCC2)c1 (centres undefined)	-1	nt	nt	nt	nt	nt	nt	nt
CCCCCCC12Cc3cc(OC)c(OC)cc3C(O1)C1=C(O2)C(C)(C)CCC1=O (centres undefined)	-1	nt	nt	nt	nt	nt	nt	nt
Cc1ccc(S(=O)(=O)/N=C2/NC(=O)/C(=C\c3ccccc3)S2)cc1	4	-5	-2	-10	0	nt	nt	nt
O=C(CN1CCN(CCC(=O)Nc2ccccc2F)CC1)Nc1ccc(Cl)cc1	1	-17	-1	-3	6.4*	-1	9	3
